For assay [1], the target named is T1, Enoyl-[acyl-carrier-protein] reductase [NADPH] FabI (Staphylococcus aureus) (UniProt Q6GI75).
T1 sequence (whole entry): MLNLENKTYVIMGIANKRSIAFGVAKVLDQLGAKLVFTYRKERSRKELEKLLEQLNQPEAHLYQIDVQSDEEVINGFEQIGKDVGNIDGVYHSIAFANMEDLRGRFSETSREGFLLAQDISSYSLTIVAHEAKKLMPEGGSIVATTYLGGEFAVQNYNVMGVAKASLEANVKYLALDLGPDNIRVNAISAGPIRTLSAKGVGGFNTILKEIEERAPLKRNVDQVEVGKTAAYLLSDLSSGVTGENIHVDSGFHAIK
Kind of assay: Inhibition of Staphylococcus aureus FabI-mediated reduction of enoyl-ACP preincubated at 1 uM for 30 mins measured after 2 hrs by spectrophotometry. The essentials:
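Spectrophotometric FabI assay in 100 mM sodium ADA buffer, pH 6.5. Enzyme (2400 ng/assay) preincubated 30 min with NADH and compound. Reaction started with crotonoyl CoA. After 2 h at room temperature, NADH oxidation read as the fall in absorbance at 340 nm.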

In assay [2] the target is T2, Enoyl-[acyl-carrier-protein] reductase [NADPH] FabI (Staphylococcus aureus, UniProt Q6GI75).
T2 sequence (Q6GI75 whole entry): T1 sequence (whole entry)
The assay can be described thus: Inhibition of Staphylococcus aureus FabI-mediated reduction of enoyl-ACP preincubated for 30 mins measured after 2 hrs by spectrophotometry.

In assay [3] the test system is Staphylococcus aureus. The assay can be described thus: Antibacterial activity against methicillin-sensitive Staphylococcus aureus ATCC 29213 after 16 to 20 hrs by broth microdilution method. The assay is classed as functional. The essentials: (§1)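 Broth microdilution in MHB, serial two-fold compound dilutions; final inoculum 5 × 10⁵ CFU/mL; broth, compound and organism controls in duplicate; S. aureus ATCC 29213 as quality control strain; incubation 35 °C, 16–20 h, ambient air; growth read by unaided eye with viewing device, end point set against no-antibiotic control wells.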
(Broth dilution looks for growth in wells or tubes with falling amounts of substance.)

Assay [4] has as its system Staphylococcus aureus. The assay can be described thus: Antibacterial activity against methicillin-resistant Staphylococcus aureus ATCC 33591 after 16 to 20 hrs by broth microdilution method. The assay is classed as functional. The method, boiled down: as §1
The subject of assay [5] is Staphylococcus epidermidis. The assay can be described thus: Antibacterial activity against methicillin-resistant Staphylococcus epidermidis AUCC 704 after 16 to 20 hrs by broth microdilution method. The assay is classed as functional. The method, boiled down: as §1

SMILES strings stand for the structures. Values after ≈ are worked out from the molar mass of the structure shown.

In general, inhibition refers to the relative decrease from the control value, in per cent. By IC50 is commonly meant the midpoint of a concentration-inhibition curve. Low readings indicate greater potency in that assay, high ones weaker potency in that assay. Broadly, the MIC is the least concentration at which growth counts as inhibited. A low value points to inhibition by little substance.

On to `Cc1cc(C2CN(C(=O)/C=C/c3cnc4c(c3)CCC(=O)N4)C2)nc2ccccc12`, for which the inhibition in assay [1] came to 84%. In assay [2], the IC50 is 242 nM. Besides, the figures for the MIC (in the assay on Staphylococcus aureus [3]; in the assay on Staphylococcus aureus [4]; in assay [5]) were 32 µg/mL (≈ 80.3 µM), over 32 µg/mL and over 32 µg/mL, respectively.
Consider `Cc1c(C2CN(C(=O)/C=C/c3ccc(NC(=O)Cn4ccnn4)nc3)C2)oc2ccccc12`, for which, in assay [1], the inhibition was 66%. Moreover, the midpoint of inhibition in assay [2], the IC50, lay at 843 nM. Besides, the MIC (in the assay on Staphylococcus aureus [3]; against Staphylococcus aureus [4]; in assay [5]) was over 32 µg/mL in each case.
On to `Cc1c(C2CN(C(=O)/C=C/c3cnc4c(c3)NCCC(=O)N4)C2)oc2ccccc12`, for which, in assay [1], the inhibition is 92%. Also, the IC50 in assay [2] amounted to 316 nM. The MIC against Staphylococcus aureus [3] was found to be 0.25 µg/mL (≈ 0.621 µM); with Staphylococcus aureus [4] it was 0.5 µg/mL (≈ 1.24 µM); in assay [5], 1 µg/mL (≈ 2.48 µM).
In the case of `O=C1CCc2cc(/C=C/C(=O)N3CC(COc4ccccc4)C3)cnc2N1`, the inhibition in assay [1] turned out to be 81%. The IC50 in assay [2] was 265 nM. The MIC came to 0.25 µg/mL (≈ 0.688 µM) with Staphylococcus aureus [3], 0.25 µg/mL (≈ 0.688 µM) against Staphylococcus aureus [4] and 1 µg/mL (≈ 2.75 µM) in assay [5].
With `O=C1CCc2cc(/C=C/C(=O)N3CC(OCc4ccccc4)C3)cnc2N1`, in assay [1], the inhibition came out at 69%. This molecule also showed an IC50 in assay [2] of 376 nM. In addition, the MIC against Staphylococcus aureus [3] came out at 1 µg/mL (≈ 2.75 µM); against Staphylococcus aureus [4], 2 µg/mL (≈ 5.5 µM); in assay [5], 2 µg/mL (≈ 5.5 µM).
With `Cc1c(C2CN(C(=O)/C=C/c3cnc4c(c3)CN(CCN3CCOCC3)C(=O)N4)C2)oc2ccccc12`, the inhibition in assay [1] came out at 105%. In assay [2], this molecule returned an IC50 of 58 nM. Moreover, the MIC in the assay on Staphylococcus aureus [3] turned out to be 1 µg/mL (≈ 1.99 µM); in the assay with Staphylococcus aureus [4], 1 µg/mL (≈ 1.99 µM); in assay [5], 2 µg/mL (≈ 3.99 µM).
In the case of `O=C1CCc2cc(/C=C/C(=O)N3CCC3)cnc2N1`, in assay [1], the inhibition stood at 15%. The MIC (with Staphylococcus aureus [3]; in the assay on Staphylococcus aureus [4]; in assay [5]) was over 32 µg/mL throughout.
Take `O=C1CCc2cc(/C=C/C(=O)N3CC(c4ccccc4)C3)cnc2N1`: the inhibition in assay [1] came to 80%. The molecule also came in with an IC50 in assay [2] of 488 nM. Moreover, the MIC in the assay with Staphylococcus aureus [3] came out at 1 µg/mL (≈ 3 µM); against Staphylococcus aureus [4] it was 2 µg/mL (≈ 6 µM); in assay [5] it was 2 µg/mL (≈ 6 µM).
In the case of `O=C1CCc2cc(/C=C/C(=O)N3CC(Oc4ccccc4)C3)cnc2N1`, the inhibition in assay [1] came out at 35%. In addition, the MIC is 4 µg/mL (≈ 11.4 µM) against Staphylococcus aureus [3], 4 µg/mL (≈ 11.4 µM) in the assay on Staphylococcus aureus [4] and 16 µg/mL (≈ 45.8 µM) in assay [5].
On to `Cc1ccc(OCC2CN(C(=O)/C=C/c3cnc4c(c3)CCC(=O)N4)C2)cc1`, for which the inhibition in assay [1] stood at 67%. Also, the IC50 in assay [2] worked out at 921 nM. Further, the results for the MIC (against Staphylococcus aureus [3]; against Staphylococcus aureus [4]; in assay [5]) were 1 µg/mL (≈ 2.65 µM), 1 µg/mL (≈ 2.65 µM) and 2 µg/mL (≈ 5.3 µM), respectively.
Regarding `O=C1CCc2cc(/C=C/C(=O)N3CC(Oc4nc5ccccc5s4)C3)cnc2N1`, the inhibition in assay [1] is 16%. Further, the MIC (with Staphylococcus aureus [3]; against Staphylococcus aureus [4]; in assay [5]) was over 32 µg/mL each time.
In the case of `CC(=O)Nc1ccc(/C=C/C(=O)N2CC(c3oc4ccccc4c3C)C2)cn1`, in assay [1], the inhibition was 97%. In assay [2], this molecule returned an IC50 of 161 nM. In addition, the results for the MIC (against Staphylococcus aureus [3]; in the assay with Staphylococcus aureus [4]; in assay [5]) were 1 µg/mL (≈ 2.66 µM), 1 µg/mL (≈ 2.66 µM) and 8 µg/mL (≈ 21.3 µM), respectively.
Take `COc1ccc2oc(C3CN(C(=O)/C=C/c4cnc5c(c4)CCC(=O)N5)C3)c(C)c2c1`: the MIC was 0.5 µg/mL (≈ 1.2 µM) in the assay on Staphylococcus aureus [3], 1 µg/mL (≈ 2.4 µM) with Staphylococcus aureus [4] and 2 µg/mL (≈ 4.79 µM) in assay [5].
With `Cc1c(C2CN(C(=O)/C=C/c3cnc4c(c3)CN(CCN3CCOCC3)CC(=O)N4)C2)oc2ccccc12`, in assay [1], the inhibition amounted to 100%. In assay [2], this molecule had an IC50 of 289 nM. Moreover, the results for the MIC (against Staphylococcus aureus [3]; against Staphylococcus aureus [4]; in assay [5]) were 1 µg/mL (≈ 1.94 µM), 1 µg/mL (≈ 1.94 µM) and 2 µg/mL (≈ 3.88 µM), respectively.
`O=C1CCc2cc(/C=C/C(=O)N3CC(Cc4nc5ccccc5s4)C3)cnc2N1`: the inhibition in assay [1] amounted to 41%. Also, the MIC against Staphylococcus aureus [3] was 2 µg/mL (≈ 4.94 µM); with Staphylococcus aureus [4], 4 µg/mL (≈ 9.89 µM); in assay [5], 2 µg/mL (≈ 4.94 µM).
On to `Cc1cccc(OCC2CN(C(=O)/C=C/c3cnc4c(c3)CCC(=O)N4)C2)c1`, for which the inhibition in assay [1] came to 47%. Besides, the MIC (with Staphylococcus aureus [3]; with Staphylococcus aureus [4]; in assay [5]) was 2 µg/mL (≈ 5.3 µM) each time.
